OX1R antag-1: antagonists of human orexin 1 receptor; O43613; inhibition, % at 5 µM; AID 434989; CHO/OX1R cells, Fluo-8 calcium fluorescence, orexin A; actives 0.43% (n = 330,000);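 active = inhibition above its plate's threshold, mean inhibition of all tested compounds on the plate plus 3 SD, cut at about 37% in these data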;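 note: 0% = orexin A challenge wells and 100% = SB-334867-A antagonist wells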
GPR7 antag: human neuropeptides B/W receptor 1 antagonism. P48145. GPR7-expressing cells, fluorescence antagonist assay. inhibition, % at 4.4 µM. actives 1.1% (n = 290,000); in the data active = inhibition above about 16%, passing the limit was not always enough;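 note: cells stimulated with the agonist NPW; 0% = agonist with vehicle and 100% = vehicle without agonist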
Target sequence (P48145 whole entry, looked up): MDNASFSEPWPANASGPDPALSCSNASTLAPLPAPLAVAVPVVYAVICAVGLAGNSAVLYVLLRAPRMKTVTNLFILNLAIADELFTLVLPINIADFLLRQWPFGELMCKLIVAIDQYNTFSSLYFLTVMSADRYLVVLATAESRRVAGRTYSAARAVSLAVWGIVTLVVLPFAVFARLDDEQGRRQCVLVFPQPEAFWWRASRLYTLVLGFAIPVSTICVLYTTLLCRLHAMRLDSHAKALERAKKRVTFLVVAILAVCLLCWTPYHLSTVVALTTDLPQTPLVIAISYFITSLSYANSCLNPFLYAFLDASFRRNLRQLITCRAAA
TAAR1 antagonist: human TAAR1 antagonism. CHO RD-HGA16 TAAR1, Fluo-8 calcium fluorescence, antagonist. inhibition, % at 3 µM. actives 1.5% (n = 360,000). AID 624466. Q96RJ0;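 active = inhibition above a per-plate cutoff, the mean inhibition of test compounds on that plate plus 3 SD, cut at about 49% in these data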;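 note: 0% = DMSO plus EC80 beta-PEA response and 100% = DMSO alone without agonist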
Target sequence (Q96RJ0 whole entry, looked up): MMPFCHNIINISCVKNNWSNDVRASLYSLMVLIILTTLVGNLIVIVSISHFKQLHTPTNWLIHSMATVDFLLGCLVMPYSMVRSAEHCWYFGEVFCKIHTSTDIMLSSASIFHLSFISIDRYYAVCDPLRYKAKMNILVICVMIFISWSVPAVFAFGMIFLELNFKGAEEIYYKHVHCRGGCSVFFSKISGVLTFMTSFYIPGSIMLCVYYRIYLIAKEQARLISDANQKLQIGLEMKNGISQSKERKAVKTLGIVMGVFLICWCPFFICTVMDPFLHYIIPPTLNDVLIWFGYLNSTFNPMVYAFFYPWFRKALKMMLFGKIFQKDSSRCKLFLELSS
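System: CHO RD-HGA16 cells bearing hTAAR1. Reagent: EC80 β-phenethylamine stimulus. Schedule: seeding 17-24 h prior, 75-min 37 °C, 30-min RT dye loading. Signal: Fluo-8 intracellular calcium dye fluorescence, real-time kinetic reads. Read-out: % inhibition from peak post-agonist over basal fluorescence ratio. Benchmarks: vehicle wells and EC80 agonist wells. Replicates: n of 1.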
CHO parental Ca: signal in parental CHO cells, OX1R antagonist counter-screen. actives 0.63% (n = 330,000). parental CHO-K1, ATP-induced calcium, Fluo-8 fluorescence. inhibition, % at 5.6 µM. AID 463079;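 active = inhibition above that plate's mean sample inhibition plus 3 SD, cut at about 26% in these data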;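 note: 0% = ATP-challenged DMSO wells and 100% = DMSO wells without ATP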
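Material: Parental CHO cells | Reagent: ATP | Compound dosing: Single nominal dose of 5.6 µM per compound | Detection: Intracellular calcium via Fluo-8 no-wash fluorescent dye | Read-out: % inhibition of ATP-induced calcium mobilization | Benchmarks: Low control ATP plus DMSO, high control DMSO only | Replicates: Singlicate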
OX1R antag-2: blocks the human orexin 1 receptor; O43613; OX1R-expressing cells, FRET antagonist read-out; inhibition, % at 6.6 µM; actives 1.8% (n = 330,000); in the data active = inhibition mostly above about 38%, no sharp cut-off; inactive = mostly below about 40%;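 note: 0% = agonist challenge alone and 100% = reference antagonist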
TAAR1 ag: agonists of human TAAR1; actives 0.99% (n = 360,000); activation, % at 3 µM; CHO RD-HGA16 TAAR1, Fluo-8 calcium fluorescence; vehicle wells 0%, saturating PEA agonist 100%; Q96RJ0;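 active = activation above the mean activation of all test compounds in the run plus 3 SD, cut at about 38% in these data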
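System: CHO-derived RD-HGA16 cells with stable Gα16 and human TAAR1. Times: 17-24 h plating, Fluo-8 75 min 37 °C, 30 min RT. Measured by: calcium-sensitive Fluo-8 signal, excitation 470-495, emission 515-575 nm. Read-out basis: % activation relative to PEA EC100 response. Control set: DMSO and PEA EC100. Repeats: no replicates (n 1).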
OX1R HTRF conf: confirmation of human orexin 1 receptor antagonists, HTRF format; shares compounds with OX1R antag-2; actives 49% (n = 1,800); OX1R-expressing cells, HTRF antagonist assay; inhibition, % at 6.6 µM; AID 492964; in the data active = inhibition above about 55%;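 note: CHO cells expressing OX1R stimulated with orexin A at about EC80; 0% = agonist challenge alone and 100% = reference antagonist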
CHO-K1 HTRF: signal in parental CHO-K1 cells, OX1R antagonist counter-screen. inhibition, % at 6.6 µM. shares compounds with OX1R antag-2. HTRF counterscreen. actives 48% (n = 1,800). AID 493232; in the data active = inhibition above about 17%;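 note: 0% = agonist challenge with vehicle and 100% = vehicle alone without agonist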
nonsel antag count: counter-screen for TAAR1 antagonists: nonselective antagonists; inhibition, % at 3 µM; counterscreen cell line, calcium fluorescence, antagonist mode; shares compounds with TAAR1 antagonist; actives 77% (n = 2,400); AID 651780; in the data active = inhibition above about 22%;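 note: CHO-Ga16 host cells stimulated with ATP at an EC80 level; 0% = agonist EC80 plus vehicle and 100% = vehicle without agonist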
TAAR1 antag conf: human TAAR1 antagonism, confirmed | shares compounds with TAAR1 antagonist | TAAR1-expressing cells, fluorescence antagonist read-out | inhibition, % at 3 µM | actives 40% (n = 2,400); in the data active = inhibition above about 49%;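 note: CHO-Ga16 host cells challenged with agonist PEA near its EC80; 0% = agonist at EC80 plus vehicle and 100% = vehicle with no agonist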
Ga16 ag counter-1: nonselective Ga16 agonist in TAAR1 antagonist counter-screen. shares compounds with TAAR1 antagonist. Ga16-expressing cells, calcium fluorescence, agonist counterscreen. activation, % at 3 µM. actives 18% (n = 2,400); in the data active = activation above about 12%;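 note: 0% = vehicle wells and 100% = saturating stimulus response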
TAAR1 ag count: TAAR1 agonism, antagonist counter-screen. shares compounds with TAAR1 antagonist. hTAAR1 cell line, fluorescence activation, agonist mode. activation, % at 3 µM. actives 2% (n = 2,400). AID 651955; in the data active = activation above about 37%;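 note: CHO cells stably expressing TAAR1 with calcium dye readout; 0% = DMSO vehicle and 100% = full agonist response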
TAAR1 ag conf: human TAAR1 agonism, confirmed; shares compounds with TAAR1 ag; CHO RD-HGA16 TAAR1, Fluo-8 calcium fluorescence; scaled: DMSO 0%, maximal phenethylamine 100%; activation, % at 3 µM; actives 82% (n = 2,400); AID 651783;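 active = activation above a cutoff set at the run's mean compound activation plus 3 SD, cut at about 39% in these data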
Ga16 ag counter-2: counter-screen for TAAR1 agonists: nonselective agonists in parental cells; actives 50% (n = 2,400); activation, % at 3 µM; CHO-Ga16 parental, Fluo-8 calcium fluorescence; normalized to maximal ATP response, DMSO zero; shares compounds with TAAR1 ag;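 active = activation above the run cutoff, the mean activation over all tested wells plus 3 SD, cut at about 12% in these data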;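 note: 0% = DMSO wells and 100% = maximal ATP response on the peak over basal ratio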
TAAR1 desens: human TAAR1 agonist that also desensitizes the receptor | shares compounds with TAAR1 ag | CHO RD-HGA16 hTAAR1, Fluo-8 calcium, beta-PEA response inhibition | inhibition, % at 3 µM | actives 46% (n = 2,400) | AID 651951;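 active = inhibition above the run cutoff, the mean inhibition of all test compounds plus 3 SD, cut at about 49% in these data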;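 note: beta-PEA stimulus applied at its EC80; loss of beta-PEA calcium signal after compound pretreatment read as receptor desensitization; 0% = DMSO with beta-PEA at EC80 and 100% = DMSO alone without agonist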
Ga16 antag count: nonselective Ga16 antagonism, counter-screen | shares compounds with TAAR1 ag | CHO-Ga16 ATP-induced calcium, Fluo-8 fluorescence | inhibition, % at 3 µM | actives 39% (n = 2,400) | AID 651952;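 active = inhibition above the plate's mean compound inhibition plus 3 SD, computed per plate, cut at about 22% in these data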;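 note: 0% = EC80 ATP with DMSO and 100% = DMSO wells without ATP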
Numbers without * were called inactive. This is a sample that favours compounds with a hit; in the whole collection about 4.6% have one here.

Results for CN1C(=O)C(=Cc2ccc(N3CCOCC3)o2)C(=O)N(C)C1=O ?
OX1R antag-1: -8; GPR7 antag: 10; TAAR1 antagonist: -14; CHO parental Ca: -1; OX1R antag-2: 123*; TAAR1 ag: 6; OX1R HTRF conf: 65*; CHO-K1 HTRF: 90*

What do the screens show for `O=C1NC(=S)NC(=O)C1=Cc1cccc2cc3ccccc3cc12`?
GPR7 antag: 4; TAAR1 antagonist: -7; TAAR1 ag: 1

How did Nc1ccc2nonc2c1[N+](=O)[O-] do in these assays?
OX1R antag-1: -5; GPR7 antag: -12; TAAR1 antagonist: 23; CHO parental Ca: 2; OX1R antag-2: 83*; TAAR1 ag: 72*; OX1R HTRF conf: 48; CHO-K1 HTRF: 91*; TAAR1 ag conf: 3; Ga16 ag counter-2: 25*; TAAR1 desens: 4; Ga16 antag count: 9

What do the screens show for `Cc1ccc(OC(=O)N(C)C[C@@H]2OCc3ccccc3-c3c(n(C)c4ccccc34)C(=O)N([C@H](C)CO)C[C@H]2C)cc1`?
TAAR1 antagonist: 8; TAAR1 ag: 8

Results for O=C(NC1CN2CCC1CC2)c1ccc(-c2ccc([N+](=O)[O-])cc2)o1 (stereo unspecified) ?
OX1R antag-1: 0; GPR7 antag: 2; TAAR1 antagonist: -17; CHO parental Ca: -3; OX1R antag-2: 84*; TAAR1 ag: 2; OX1R HTRF conf: 41; CHO-K1 HTRF: 56*

What do the screens show for `O=c1[nH]c(=S)[nH]c(O)c1N=Nc1ccc(S(=O)(=O)N2CCOCC2)cc1`?
OX1R antag-1: -13; GPR7 antag: 1; TAAR1 antagonist: 9; CHO parental Ca: 8; OX1R antag-2: 140*; TAAR1 ag: -1; OX1R HTRF conf: 49; CHO-K1 HTRF: 65*

Results for O=c1[nH]c2ccccc2n1C1CCN(Cc2ccc(-c3[nH]c4cc5ncnc5cc4nc3-c3ccccc3)cc2)CC1 ?
TAAR1 antagonist: 67*; TAAR1 ag: 5; nonsel antag count: 21; TAAR1 antag conf: 40; Ga16 ag counter-1: 6; TAAR1 ag count: 12

What do the screens show for `CC12CCC(=O)C=C1CCC1C2CCC2(C)C(O)(C(=O)CO)CCC12O` (stereo unspecified)?
TAAR1 antagonist: -3; TAAR1 ag: 2

What do the screens show for `NS(=O)(=O)c1ccc(N=Nc2c(O)[nH]c(=S)[nH]c2=O)cc1`?
OX1R antag-1: 1; GPR7 antag: -3; TAAR1 antagonist: -8; CHO parental Ca: -3; OX1R antag-2: 77*; TAAR1 ag: 0; OX1R HTRF conf: 67*; CHO-K1 HTRF: 79*

What do the screens show for `CCOC(=O)CC(SP1(=S)OCC2(CC=CCC2)CO1)C(=O)OCC` (stereo unspecified)?
TAAR1 antagonist: 70*; TAAR1 ag: 8; nonsel antag count: 39*; TAAR1 antag conf: 61*; Ga16 ag counter-1: 9; TAAR1 ag count: 7

Results for O=C(O)c1ccccc1N=Nc1c(O)[nH]c(=O)[nH]c1=O ?
OX1R antag-1: 3; GPR7 antag: -7; TAAR1 antagonist: -7; CHO parental Ca: -9; OX1R antag-2: 111*; TAAR1 ag: 3; OX1R HTRF conf: 39; CHO-K1 HTRF: 76*

Results for O=C(NC1CONC1=O)OCC(Cl)(Cl)Cl (stereo unspecified) ?
OX1R antag-1: 0; GPR7 antag: -16; TAAR1 antagonist: 8; CHO parental Ca: 6; OX1R antag-2: 7; TAAR1 ag: 2

How did CC1C=CCCC12C(=O)NC(=O)NC2=O (stereo unspecified) do in these assays?
TAAR1 antagonist: -8; TAAR1 ag: 6

What do the screens show for `O=[N+]([O-])c1ccc(C2[C@H]3C(c4ccccc4)=NC4(CCCCC4)N23)cc1` (stereo partly specified)?
OX1R antag-1: -20; GPR7 antag: 0; TAAR1 antagonist: 3; CHO parental Ca: -29; OX1R antag-2: 27; TAAR1 ag: 2

How did COc1ccc(N=Nc2c(O)[nH]c(=S)[nH]c2=O)cc1 do in these assays?
OX1R antag-1: 2; GPR7 antag: -10; TAAR1 antagonist: 8; CHO parental Ca: -8; OX1R antag-2: active; TAAR1 ag: 1; OX1R HTRF conf: 63*; CHO-K1 HTRF: 100*

What do the screens show for `COC(=O)C1=C(c2cc3ccccc3o2)C[C@@H]2CC[C@H]1N2C(=O)NCc1ccc(F)cc1`?
OX1R antag-1: -25; TAAR1 antagonist: -8; CHO parental Ca: -6; OX1R antag-2: 32; TAAR1 ag: 11

What do the screens show for `COc1ccc(OC)c(CNCCc2ccc(OC)c(OC)c2)c1`?
OX1R antag-1: -8; GPR7 antag: 3; TAAR1 antagonist: 8; CHO parental Ca: -18; OX1R antag-2: 24; TAAR1 ag: 1
